Source: PubChem BioAssay
Active and inactive are the calls of the source.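 Rule for the calls, unless noted: active = viability at or under a set limit in both replicates, limit being median viability minus 3 SD (cut at about 48% in these data, passing the limit was not always enough); inconclusive = at or under the limit in just one replicate; inactive = at or above the limit in both replicates.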

How the values were obtained:
[1] = Her2 expression decrease, cell viability multiplex – SKBR3 breast tumor cells, AlphaScreen, ATP viability, primary screen (AID 461;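 active = Her2 level under about 52% in both replicate screens, with viability over 70% of control, limit read from the data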;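 for Her2 level: lower value means less Her2 protein in the cells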;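 for viability: percent of carrier control wells set as 100% viability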); settings: SKBR3 Her2 protein level, 18-24 h, measured here: SKBR3 viability, ATP luminescence, at 10 µM
[2] = target: Receptor tyrosine-protein kinase erbB-2 (Homo sapiens) (UniProt P04626); assay: as above; settings: 18-24 h, at 10 µM, stronger effect = lower value
Receptor tyrosine-protein kinase erbB-2 (Homo sapiens), sequence (P04626 whole entry, looked up): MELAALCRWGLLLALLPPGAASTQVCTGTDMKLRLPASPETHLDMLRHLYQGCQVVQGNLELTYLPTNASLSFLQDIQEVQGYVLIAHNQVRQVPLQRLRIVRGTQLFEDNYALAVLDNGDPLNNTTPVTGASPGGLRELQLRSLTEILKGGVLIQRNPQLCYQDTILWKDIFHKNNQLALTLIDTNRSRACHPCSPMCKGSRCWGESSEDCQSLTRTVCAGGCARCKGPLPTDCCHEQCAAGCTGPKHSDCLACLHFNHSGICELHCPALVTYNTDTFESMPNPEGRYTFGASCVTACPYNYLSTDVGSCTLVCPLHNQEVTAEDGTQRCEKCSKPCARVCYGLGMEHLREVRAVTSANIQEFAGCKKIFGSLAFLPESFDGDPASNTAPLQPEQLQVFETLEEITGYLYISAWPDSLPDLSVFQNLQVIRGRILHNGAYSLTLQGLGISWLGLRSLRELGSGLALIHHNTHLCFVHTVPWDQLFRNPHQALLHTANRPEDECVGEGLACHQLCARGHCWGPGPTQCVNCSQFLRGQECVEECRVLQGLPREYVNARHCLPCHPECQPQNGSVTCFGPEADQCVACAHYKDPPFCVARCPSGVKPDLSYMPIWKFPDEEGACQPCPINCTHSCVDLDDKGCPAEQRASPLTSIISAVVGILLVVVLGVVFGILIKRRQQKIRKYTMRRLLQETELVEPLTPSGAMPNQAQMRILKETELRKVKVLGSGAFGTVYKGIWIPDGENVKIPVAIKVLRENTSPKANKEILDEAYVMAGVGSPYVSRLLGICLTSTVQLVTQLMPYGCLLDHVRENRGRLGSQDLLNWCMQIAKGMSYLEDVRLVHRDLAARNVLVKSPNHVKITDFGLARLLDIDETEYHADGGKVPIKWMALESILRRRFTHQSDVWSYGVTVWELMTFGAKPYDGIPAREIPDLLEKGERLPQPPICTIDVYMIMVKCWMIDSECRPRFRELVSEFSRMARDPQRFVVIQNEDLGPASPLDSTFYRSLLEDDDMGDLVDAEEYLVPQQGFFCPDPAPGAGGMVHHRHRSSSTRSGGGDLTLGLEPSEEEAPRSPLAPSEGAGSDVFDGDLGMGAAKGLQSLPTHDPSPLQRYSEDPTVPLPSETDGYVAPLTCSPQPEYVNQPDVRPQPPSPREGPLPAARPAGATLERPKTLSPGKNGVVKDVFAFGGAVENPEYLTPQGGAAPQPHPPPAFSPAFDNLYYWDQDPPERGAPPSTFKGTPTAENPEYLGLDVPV

[3] = reduced viability of SK-BR-3 breast cancer cells – cell-based, 24 h, human, pilot screen (AID 572;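 active = viability at or below 10% of carrier control in both of two separate runs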;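 note: compound exposure lasted between 18 and 24 h rather than exactly 24 h; 100% = carrier-treated control wells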); settings: SK-BR-3 viability, CellTiter-Glo luminescence, at 10 µM, stronger effect = lower value
[4] = HUVEC growth inhibition – cell-based, human, primary screen (AID 575;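 active = viability at or below 30% in both replicate assays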;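 note: 100% = median of untreated cell wells with 0.1% DMSO on each plate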); settings: HUVEC proliferation, CellTiter-Glo luminescence, 72 h; at 10 µM; stronger effect = lower value
In short: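 Assay system: primary human umbilical vein endothelial cells / Buffer or medium: endothelial basal medium with 2% FBS plus growth supplements / Compound dosing: one dose, 10 µM final, 0.1% DMSO / Timing: 72 h treatment at 37 °C / Signal: CTG luminescence / Benchmarks: 32 DMSO-only cell-control wells (high), 32 MePR drug-control wells (low) per plate / Plate: collagen-coated 384-well format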

[5] = H69AR cell proliferation blockers – human, duplicate replicates, primary screen (AID 580); settings: H69AR lung tumor cells viability, ATP luminescence, 72 h; at 10 µM; stronger effect = lower value;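 note: 100% = mean luminescence of untreated wells and 0% = no signal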
[6] = MRP1 drug-resistance reversers in H69AR cells – cell-based, doxorubicin co-treatment, pilot screen (AID 601;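 active = viability loss from added drug above about 55%, and viability with drug at most 40%, in both replicates, limit read from the data, passing the limit was not always enough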); settings: CellTiter-Glo, 72 h, at 10 µM; for differential viability (reversal): stronger effect = higher value
[7] = yeast transport mutant growth inhibition pilot in 384-well plates, post-Golgi transport modulator project (AID 636; in the data active = inhibition above about 31%); settings: absorbance 615 nm, about 18 h, stronger effect = higher value
[8] = growth suppression of yeast trafficking mutant, preliminary HTS, modulators of trafficking downstream of Golgi apparatus project, 1536-format plate, OD 615 nm (AID 637; in the data active = inhibition above about 30%); settings: yeast transport mutant growth, absorbance 615 nm, 18 h; stronger effect = higher value
[9] = H69AR cells + 2 uM doxorubicin, measured here: viability with 2 uM doxorubicin, stronger effect = lower value
[10] = H69AR cells, compound alone cytotoxicity

Compound | viability [1] [%] | Her2 level [2] | viability [3] | viability [4] | viability [5] | differential viability (reversal) ([6]; H69AR cells + 2 uM doxorubicin) | viability [6, 9] [%] | viability [6, 10] [%] | inhibition [7] | inhibition [8]
CCOC(=O)c1ccc(NC(=O)CCc2nc(-c3cccc(C)c3)no2)cc1 | 114 | 97.5% (inactive) | 114% (inactive) | 40.8% (inactive) | 86.2% (inactive) | -12.8% (inactive) | 99.1 | 86.2 | 0.41% (inactive) | 13% (inactive)
c1ccc(CC2CCN(C(c3cccs3)c3nnnn3C3CCCC3)CC2)cc1 (stereo not given) | 102 | 128% (inactive) | 102% (inactive) | 91.9% (inactive) | 93.4% (inactive) | -0.24% (inactive) | 93.7 | 93.4 | 1.92% (inactive) | -0.63% (inactive)
O=C(OCc1cc2ccccc2[nH]c1=O)c1ccco1 | 106 | 114% (inactive) | 106% (inactive) | 95.9% (inactive) | 100% (inactive) | 6.74% (inactive) | 93.3 | 100 | -1.43% (inactive) | -6.67% (inactive)
COc1cc(S(=O)(=O)N2CCOCC2)ccc1NC(=O)COC(=O)C12CC3CC(CC(C3)C1)C2 | 92 | 73.5% (inactive) | 92% (inactive) | 87.2% (inactive) | 85% (inactive) | -11.2% (inactive) | 96.2 | 85 | 0.38% (inactive) | -11.7% (inactive)
CC(C)Cn1c(=O)c(C2=NS(=O)(=O)c3ccccc3N2)c(O)c2ccccc21 | 118 | 86.5% (inactive) | 118% (inactive) | 97% (inactive) | 98.1% (inactive) | -0.935% (inactive) | 99 | 98.1 | -2.21% (inactive) | 1.8% (inactive)
C[C@H](NC(=O)OC(C)(C)C)C(=O)NCC1CCC(C(=O)O)CC1 (stereo not given in full) | 101 | 97% (inactive) | 101% (inactive) | 103% (inactive) | 108% (inactive) | 11.7% (inactive) | 96.4 | 108 | -5.73% (inactive) | -1.29% (inactive)
O=C(CSc1ncccn1)NCc1ccccc1 | 94 | 112% (inactive) | 94% (inactive) | 106% (inactive) | 105% (inactive) | 5.14% (inactive) | 100 | 105 | 4.4% (inactive) | -8.71% (inactive)
Cc1ccc(-n2ncc(C(=O)N3CCc4ccccc4C3)c2NC(=O)c2ccco2)cc1C | 94 | 92% (inactive) | 94% (inactive) | 83.6% (inactive) | 86.1% (inactive) | -3.83% (inactive) | 89.9 | 86.1 | -0.13% (inactive) | -3.44% (inactive)
COc1ccccc1CN1C(=O)CCC1(C)C(=O)NC1CCCCCC1 (stereo not given) | 83 | 99% (inactive) | 83% (inactive) | 101% (inactive) | 98.1% (inactive) | 2.86% (inactive) | 95.2 | 98.1 | -2.13% (inactive) | 2.62% (inactive)
COc1ccc(/C=N/n2c(=O)[nH]c3c([nH]c4ccc(C)cc43)c2=O)cc1CN1CCOCC1 | 112 | 100% (inactive) | 112% (inactive) | 95.6% (inactive) | 84.6% (inactive) | 0.925% (inactive) | 83.7 | 84.6 | -1.71% (inactive) | 12% (inactive)
Cc1csc(NC(=O)c2cc3c(s2)-c2ccccc2OC3)n1 | 91 | 92.5% (inactive) | 91% (inactive) | 75% (inactive) | 37.7% (active) | -17.7% (inactive) | 55.5 | 37.7 | -2.82% (inactive) | -1% (inactive)
N#CCCNCC1(c2ccccc2)CCCC1 | 96 | 94% (inactive) | 96% (inactive) | 106% (inactive) | 102% (inactive) | 12.9% (inactive) | 89.4 | 102 | 2.97% (inactive) | -4.13% (inactive)
CC(C)CNC(=O)C1CC(=O)OC12CCCCC2 (stereo not given) | 100 | 95% (inactive) | 100% (inactive) | 112% (inactive) | 113% (inactive) | 22.3% (inactive) | 90.5 | 113 | -8.11% (inactive) | 4.92% (inactive)
CC(=O)Nc1cc2c(nc1C)nc(C)n2Cc1ccc(Br)cc1 | 76 | 88% (inactive) | 76% (inactive) | 90% (inactive) | 108% (inactive) | 12.7% (inactive) | 95.3 | 108 | -4.4% (inactive) | 0.33% (inactive)
